Source: ChEMBL document CHEMBL1914326, “Synthesis and anticonvulsant properties of new acetamide derivatives of phthalimide, and its saturated cyclohexane and norbornene analogs” (Eur J Med Chem, 2011)
The source made the active and inactive calls. The calls are words filed in the database; no cut-off is given here.

What was measured:
[1] = tested on: Mus musculus; assay: Anticonvulsant activity in ip dosed CF1 albino mouse assessed as protection against maximal electroshock after 0.5 hrs; assay type: functional; conditions: read-out: MED
Summary of the method: (§1)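 Male albino CF-1 mice in groups of eight received i.p. doses of 30, 100 and 300 mg/kg, suspended in 0.5% methylcellulose/water. Maximal electroshock seizures were tested at 0.5 and 4 h, with one additional 0.25 h reading at 100 mg/kg. The minimum dose giving protection was recorded. A dash means no activity at 300 mg/kg.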

[2] = tested on: Mus musculus; assay: Anticonvulsant activity in ip dosed CF1 albino mouse assessed as protection against maximal electroshock after 4 hrs; assay type: functional; conditions: read-out: MED; summary of the method: as §1
[3] = tested on: Mus musculus; assay: Neurotoxicity in CF1 albino mouse assessed as unable to grasp rotarod at 300 mg/kg, ip after 4 hrs by rotarod test; assay type: toxicity, organism-based; set-up: dose 300 mg/kg, route intraperitoneal; conditions: in vivo
Summary of the method: (§2)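 Acute neurotoxicity was scored on the minimal motor impairment rotorod test in male CF-1 mice. Animals in groups of eight were dosed i.p. at 30, 100 or 300 mg/kg in 0.5% methylcellulose/water and examined at 0.5 and 4 h. Untreated controls keep their balance on the rod for a prolonged time. The minimum dose causing impairment was recorded.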

[4] = tested on: Mus musculus; assay: Neurotoxicity in CF1 albino mouse assessed as unable to grasp rotarod at 300 mg/kg, ip after 0.5 hrs by rotarod test; assay type: toxicity, organism-based; set-up: dose 300 mg/kg, route intraperitoneal; conditions: in vivo; summary of the method: as §2
[5] = tested on: Mus musculus; assay: Anticonvulsant activity in CF1 albino mouse assessed as protection against subcutaneous pentylenetetrazole-induced seizures at 300 mg/kg, ip after 4 hrs; assay type: functional, organism-based; set-up: dose 300 mg/kg
Summary of the method: (§3)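 Male CF-1 mice in groups of eight were dosed i.p. at 30, 100 or 300 mg/kg in 0.5% methylcellulose/water. At 0.5 and 4 h, pentylenetetrazole 85 mg/kg (CD97 dose) was given s.c. This dose produces clonic seizures lasting at least 5 s. The minimum protective dose was recorded, with a top dose of 300 mg/kg.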

[6] = tested on: Mus musculus; assay: Anticonvulsant activity in CF1 albino mouse assessed as protection against subcutaneous pentylenetetrazole-induced seizures at 300 mg/kg, ip after 0.5 hrs; assay type: functional, organism-based; set-up: dose 300 mg/kg; summary of the method: as §3
[7] = tested on: Mus musculus; assay: Anticonvulsant activity in CF1 albino mouse assessed as protection against maximal electroshock at 300 mg/kg, ip after 0.5 hrs; assay type: functional, organism-based; set-up: dose 300 mg/kg; summary of the method: as §1
[8] = tested on: Mus musculus; assay: Anticonvulsant activity in CF1 albino mouse assessed as protection against maximal electroshock at 300 mg/kg, ip after 4 hrs; assay type: functional, organism-based; set-up: dose 300 mg/kg; summary of the method: as §1
[9] = tested on: Mus musculus; assay: Neurotoxicity in CF1 albino mouse assessed as motor impairment at 300 mg/kg, ip after 4 hrs by rotarod test; assay type: toxicity, organism-based; set-up: dose 300 mg/kg, route intraperitoneal; conditions: in vivo; summary of the method: as §2
[10] = tested on: Mus musculus; assay: Neurotoxicity in ip dosed CF1 albino mouse assessed as minimum dose required to cause tremors after 0.5 hrs by rotarod test; assay type: toxicity, organism-based; conditions: in vivo
[11] = tested on: Mus musculus; assay: Neurotoxicity in CF1 albino mouse assessed as motor impairment at 300 mg/kg, ip after 0.5 hrs by rotarod test; assay type: toxicity, organism-based; set-up: dose 300 mg/kg, route intraperitoneal; conditions: in vivo; summary of the method: as §2
[12] = tested on: Rattus norvegicus; assay: Anticonvulsant activity in Sprague-Dawley albino rat assessed as protection against maximal electroshock at 30 mg/kg, po after 0.25 hrs; assay type: functional
Summary of the method: (§4)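 Male Sprague-Dawley rats in groups of four received 30 mg/kg p.o. as a suspension in 0.5% methylcellulose/water. Maximal electroshock seizure protection was scored at 0.25, 0.5, 1, 2 and 4 h and reported as rats protected/rats tested.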

[13] = tested on: Rattus norvegicus; assay: Anticonvulsant activity in Sprague-Dawley albino rat assessed as protection against maximal electroshock at 30 mg/kg, po after 0.5 hrs; assay type: functional; summary of the method: as §4
[14] = tested on: Rattus norvegicus; assay: Anticonvulsant activity in Sprague-Dawley albino rat assessed as protection against maximal electroshock at 30 mg/kg, po after 1 hr; assay type: functional; summary of the method: as §4
[15] = tested on: Rattus norvegicus; assay: Anticonvulsant activity in Sprague-Dawley albino rat assessed as protection against maximal electroshock at 30 mg/kg, po after 2 hrs; assay type: functional; summary of the method: as §4
[16] = tested on: Rattus norvegicus; assay: Anticonvulsant activity in Sprague-Dawley albino rat assessed as protection against maximal electroshock at 30 mg/kg, po after 4 hrs; assay type: functional; summary of the method: as §4
[17] = tested on: Rattus norvegicus; assay: Neurotoxicity in Sprague-Dawley albino rat assessed as motor impairment at 30 mg/kg, po by rotarod test; assay type: toxicity, organism-based; set-up: dose 30 mg/kg, route oral; conditions: in vivo
Summary of the method: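 Male Sprague-Dawley rats in groups of four were given 30 mg/kg orally in 0.5% methylcellulose/water. Motor impairment was then assessed on the standardized minimal motor impairment rotorod test.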

[18] = tested on: Mus musculus; assay: Anticonvulsant activity in CF1 albino mouse assessed as protection against maximal electroshock at 100 mg/kg, ip after 0.25 hrs; assay type: functional, organism-based; set-up: dose 100 mg/kg; summary of the method: as §1

| Compound | minimal effective dose [1] [mg/kg] | minimal effective dose [2] [mg/kg] | Activity [3] | Activity [4] | Activity [5] | Activity [6] | Activity [7] | Activity [8] | Activity [9] | Activity [10] | Activity [11] | Activity [12] [%] | Activity [13] [%] | Activity [14] [%] | Activity [15] [%] | Activity [16] [%] | Activity [17] | Activity [18] |
| --- | --- | --- | --- | --- | --- | --- | --- | --- | --- | --- | --- | --- | --- | --- | --- | --- | --- | --- |
| O=C(CN1C(=O)c2ccccc2C1=O)N1CCOCC1 | 100 | 100 | Toxic | Toxic | inactive | inactive | – | – | – | – | – | – | – | – | – | – | – | – |
| O=C(CN1C(=O)C2CCCCC2C1=O)N1CCN(c2cccc(Cl)c2Cl)CC1 (stereo not given) | – | – | – | – | inactive | inactive | inactive | inactive | Non-toxic | Toxic | – | – | – | – | – | – | – | – |
| O=C(CN1C(=O)C2CCCCC2C1=O)N1CCN(c2ccc(F)cc2)CC1 (stereo not given) | 300 | 300 | – | – | inactive | inactive | – | – | Non-toxic | – | Non-toxic | 0 | 50 | 25 | 0 | 0 | Non-toxic | Active |
